Data as given in PubChem BioAssay.
Calls of active or inactive are those of the source.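 The calls were made as follows, unless noted: active = viability at or under a set limit in both replicates, limit being median viability minus 3 SD (cut at about 48% in these data, passing the limit was not always enough); inconclusive = at or under the limit in just one replicate; inactive = at or above the limit in both replicates.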

What was measured:
[1] = HUVEC growth inhibition – cell-based, human, primary screen (AID 575;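 active = viability at or below 30% in both replicate assays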;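 also: 100% = median of untreated cell wells with 0.1% DMSO on each plate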); conditions: HUVEC proliferation, CellTiter-Glo luminescence, 72 h; at 10 µM; stronger effect = lower value
Summary of the method: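 Test system: primary human umbilical vein endothelial cells. Quantity: 1250 cells/well. Compound: single 10 µM dose, 0.1% DMSO, from 5x medium stock. Timing: 72 h treatment at 37 °C. Detection: ATP-based CellTiter-Glo luminescent read. Benchmarks: vehicle and MePR control wells. Format: 384-well plates coated with collagen.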

[2] = growth inhibitors of H69AR lung tumor, primary screen, human, duplicate replicates (AID 580); conditions: H69AR lung tumor cells viability, ATP luminescence, 72 h; at 10 µM; stronger effect = lower value;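 also: 100% = mean luminescence of untreated wells and 0% = no signal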
[3] = reversal of MRP1-mediated doxorubicin resistance, pilot screen, H69AR cells, doxorubicin co-treatment (AID 601;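 active = viability loss from added drug above about 55%, and viability with drug at most 40%, in both replicates, limit read from the data, passing the limit was not always enough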); conditions: CellTiter-Glo, 72 h, at 10 µM; for differential viability (reversal): stronger effect = higher value
[4] = 384-well plate pilot, post-Golgi transport modulator project, inhibition of yeast transport mutant growth (AID 636; in the data active = inhibition above about 31%); conditions: absorbance 615 nm, about 18 h, stronger effect = higher value
[5] = growth suppression of yeast trafficking mutant, preliminary HTS, modulators of trafficking downstream of Golgi apparatus project, 1536-format plate, OD 615 nm (AID 637; in the data active = inhibition above about 30%); conditions: yeast transport mutant growth, absorbance 615 nm, 18 h; stronger effect = higher value
[6] = H69AR cells + 2 uM doxorubicin, measured here: viability with 2 uM doxorubicin, stronger effect = lower value
[7] = H69AR cells, compound alone cytotoxicity

Row | SMILES | viability [1] | viability [2] | differential viability (reversal) ([3]; H69AR cells + 2 uM doxorubicin) | viability [3, 6] [%] | viability [3, 7] [%] | inhibition [4] | inhibition [5]
1 | Nc1nc(-c2ccccc2)cc(C(F)(F)F)n1 | 95.4% (inactive) | 103% (inactive) | 8.53% (inactive) | 94.1 | 103 | -3.51% (inactive) | 1.27% (inactive)
2 | O=C(Cn1nnc2c(cnn2-c2ccc(F)cc2)c1=O)c1ccccc1F | 75.6% (inactive) | 81.2% (inactive) | 16.1% (inactive) | 65.1 | 81.2 | -3.64% (inactive) | -0.48% (inactive)
3 | O=C(CSc1nnc2c3cc(F)ccc3nc(-c3ccccc3)n12)N1CCOCC1 | 77% (inactive) | 72.6% (inactive) | 0.06% (inactive) | 72.5 | 72.6 | 0.27% (inactive) | 1.59% (inactive)
4 | Cc1ccc(SC(C)c2nc(-c3ccccc3)no2)cc1 (centres undefined) | 114% (inactive) | 99.9% (inactive) | 4.68% (inactive) | 95.2 | 99.9 | -6.13% (inactive) | -5.08% (inactive)
5 | CCOc1ccc(-c2nc(C#N)c(N3CCN(C)CC3)o2)cc1 | 82.1% (inactive) | 97.6% (inactive) | 0.87% (inactive) | 96.7 | 97.6 | -1.6% (inactive) | 11.3% (inactive)
6 | CCCC(=O)Nc1ccccc1-c1nnn(CC(=O)Nc2ccc(OC)cc2)n1 | 73.8% (inactive) | 83.1% (inactive) | -14.1% (inactive) | 97.2 | 83.1 | -3.33% (inactive) | 5.4% (inactive)
7 | Cc1cc(C(F)(F)F)nc(SCC(=O)NC2=NC(=O)C(C)S2)n1 (centres undefined) | 96% (inactive) | 100% (inactive) | 16.8% (inactive) | 83.6 | 100 | -2.27% (inactive) | -7.3% (inactive)
8 | O=C(Cc1ccccc1)Nc1ccc(CN2CCOCC2)cc1 | 105% (inactive) | 97.3% (inactive) | 6.05% (inactive) | 91.2 | 97.3 | -4.67% (inactive) | -2.38% (inactive)
9 | CCN1CCN(Cc2c(C)[nH]c3ccc(OC)cc3c2=O)CC1 | 96.8% (inactive) | 93.5% (inactive) | 4.75% (inactive) | 88.8 | 93.5 | -2.73% (inactive) | 4.44% (inactive)
10 | CC(=O)Nc1ccc(NC(=O)c2ccccc2N(C)S(C)(=O)=O)cc1 | 101% (inactive) | 94.9% (inactive) | 3.22% (inactive) | 91.7 | 94.9 | -6.71% (inactive) | -0.79% (inactive)
11 | CSc1nsc(SCC(=O)N2CCc3ccccc32)n1 | 98.6% (inactive) | 96.8% (inactive) | 4.61% (inactive) | 92.2 | 96.8 | -6.05% (inactive) | 3.33% (inactive)
12 | CN(CC(=O)O)S(=O)(=O)c1cc(Cl)ccc1Cl | 112% (inactive) | 96.8% (inactive) | 12.2% (inactive) | 84.6 | 96.8 | -2.53% (inactive) | -5.24% (inactive)
13 | O=C1NC(c2ccccc2)(C(F)(F)F)SC2=NCCCN12 (centres undefined) | 102% (inactive) | 97.2% (inactive) | 7.68% (inactive) | 89.6 | 97.2 | 3.82% (inactive) | -6.98% (inactive)
14 | CCOC(=O)CN(C)Cc1c[nH]c2ccccc12 | 80.4% (inactive) | 87.1% (inactive) | -11.6% (inactive) | 98.7 | 87.1 | -4.47% (inactive) | 7.14% (inactive)
15 | O=C1c2cccnc2C(=O)N1c1cccc(-c2nc3ccccc3o2)c1 | 111% (inactive) | 92.9% (inactive) | 6.53% (inactive) | 86.4 | 92.9 | -6.27% (inactive) | 3.65% (inactive)
16 | CCN(CC(=O)Nc1c(C(=O)OC)[nH]c2ccccc12)c1ccc2c(c1)OCO2 | 67.8% (inactive) | 72% (inactive) | -6.82% (inactive) | 78.8 | 72 | -5.2% (inactive) | -2.22% (inactive)
17 | O=C(O)c1ccccc1S | 84.4% (inactive) | 74.7% (inactive) | 6.9% (inactive) | 67.8 | 74.7 | -2.34% (inactive) | 3.5% (inactive)
18 | COC(=O)c1ccccc1NC(=O)N1CCCC1 | 108% (inactive) | 103% (inactive) | 13.2% (inactive) | 90.1 | 103 | -3.2% (inactive) | -5.56% (inactive)
19 | Cn1c(Cc2csc(N)n2)nnc1SCC(=O)NC1CCCCC1 | 112% (inactive) | 96.8% (inactive) | -5.84% (inactive) | 103 | 96.8 | 0.92% (inactive) | -0.63% (inactive)

Row | SMILES | viability [1] | viability [2] | differential viability (reversal) ([3]; H69AR cells + 2 uM doxorubicin) | viability [3, 6] [%] | viability [3, 7] [%] | inhibition [4] | inhibition [5]
20 | COCCOC(=O)C1=C(C)NC(=O)CC1c1cc2c(cc1Br)OCO2 (centres undefined) | 89.4% (inactive) | 97.4% (inactive) | 25.1% (inactive) | 72.4 | 97.4 | -4.67% (inactive) | 2.86% (inactive)
21 | O=C(CCCCn1c(=O)[nH]c2ccsc2c1=O)NCc1cccnc1 | 96.3% (inactive) | 99.1% (inactive) | 2.01% (inactive) | 97.1 | 99.1 | -1.18% (inactive) | -0.63% (inactive)
22 | CCn1c(CSc2nc(C)cc(C)n2)nnc1SCC(=O)Nc1ccccc1 | 104% (inactive) | 89.5% (inactive) | 4.12% (inactive) | 85.4 | 89.5 | -4.27% (inactive) | -3.02% (inactive)
23 | CCc1c(C(=O)NCCc2ccc(OC)c(OC)c2)[nH]c(C)c1C(C)=O | 98.6% (inactive) | 87% (inactive) | 4.88% (inactive) | 82.1 | 87 | -5.2% (inactive) | 3.97% (inactive)
24 | CCCOc1cccc(C(=O)N(Cc2ccco2)C2CCS(=O)(=O)C2)c1 (centres undefined) | 98% (inactive) | 90.5% (inactive) | 0.72% (inactive) | 89.8 | 90.5 | -3.6% (inactive) | -7.94% (inactive)
25 | CCOC(=O)c1ccc(NS(=O)(=O)c2ccc(SC)cc2)cc1 | 99% (inactive) | 108% (inactive) | 10.8% (inactive) | 97.4 | 108 | -7.11% (inactive) | -3.81% (inactive)
26 | Cc1cc(C(=O)Nc2cc(C)n(Cc3ccc(Cl)cc3)n2)no1 | 102% (inactive) | 94.5% (inactive) | 2.41% (inactive) | 92.1 | 94.5 | 1.97% (inactive) | -6.51% (inactive)
27 | CCCOc1ccc(S(=O)(=O)NCCCN2CCOCC2)c2ccccc12 | 83.2% (inactive) | 90% (inactive) | 7.43% (inactive) | 82.6 | 90 | -6.13% (inactive) | 4.6% (inactive)
28 | COc1ccc(N(CC(=O)Nc2ccccc2SC)S(C)(=O)=O)cc1OC | 113% (inactive) | 98.2% (inactive) | 7.5% (inactive) | 90.7 | 98.2 | -2.63% (inactive) | 1.75% (inactive)
29 | O=C(NCC(=O)N(CCc1ccccc1)C(C(=O)NC1CCCC1)c1cccnc1)c1ccco1 (centres undefined) | 96.9% (inactive) | 99.8% (inactive) | -1.49% (inactive) | 101 | 99.8 | -2.24% (inactive) | -6.98% (inactive)
30 | O=C1CN(c2ccccc2F)C(=O)CN1c1ccccc1F | 112% (inactive) | 102% (inactive) | 10.3% (inactive) | 92.2 | 102 | -1.97% (inactive) | -0.63% (inactive)
31 | O=C(NCc1ccco1)C1Cc2ccccc2CN1S(=O)(=O)c1ccccc1F (centres undefined) | 57.5% (inactive) | 25.3% (active) | -9.23% (inactive) | 34.6 | 25.3 | -1.95% (inactive) | 1.27% (inactive)
32 | Cc1cc(NC(=O)c2ccc3nc(-c4ccccc4)c(-c4ccccc4)nc3c2)no1 | 23.6% (active) | 13.4% (active) | -1.37% (inactive) | 14.8 | 13.4 | -1.05% (inactive) | 0.79% (inactive)
33 | COc1cccc(C(=O)Nc2cccc(C(=O)N3CCOCC3)c2)c1 | 97.1% (inactive) | 90.1% (inactive) | 13% (inactive) | 77.1 | 90.1 | -4.68% (inactive) | 0.32% (inactive)
34 | CCN1CCN(C(=O)c2cn(CCOC)c(=O)c3c2c2ccccc2n3C)CC1 | 106% (inactive) | 90.6% (inactive) | -2.77% (inactive) | 93.4 | 90.6 | -2.86% (inactive) | -5.4% (inactive)
35 | CNCCC(Oc1ccc(C(F)(F)F)cc1)c1ccccc1 (centres undefined) | 54.1% (inactive) | 58.5% (inactive) | -6.63% (inactive) | 65.2 | 58.5 | 2.47% (inactive) | -3% (inactive)
36 | CCCCNC(=O)c1cc(-c2ccc(F)cc2)on1 | 74.1% (inactive) | 81.2% (inactive) | 21.9% (inactive) | 59.2 | 81.2 | -2.5% (inactive) | -1.11% (inactive)
37 | CCSC1=C(C#N)C(c2cccc(OC)c2)CC(=O)N1 (centres undefined) | 85.5% (inactive) | 101% (inactive) | 8.71% (inactive) | 92.6 | 101 | 0.53% (inactive) | -1.9% (inactive)
